The results in this text go back to ChEMBL document CHEMBL2331233, “Rational design, efficient syntheses and biological evaluation of N,N'-symmetrically bis-substituted butylimidazole analogs as a new class of potent Angiotensin II receptor blockers” (Eur J Med Chem, 2013).

For assay [1], the target named is T1, Type-1 angiotensin II receptor (Homo sapiens, UniProt P30556).
T1 sequence (P30556 whole entry): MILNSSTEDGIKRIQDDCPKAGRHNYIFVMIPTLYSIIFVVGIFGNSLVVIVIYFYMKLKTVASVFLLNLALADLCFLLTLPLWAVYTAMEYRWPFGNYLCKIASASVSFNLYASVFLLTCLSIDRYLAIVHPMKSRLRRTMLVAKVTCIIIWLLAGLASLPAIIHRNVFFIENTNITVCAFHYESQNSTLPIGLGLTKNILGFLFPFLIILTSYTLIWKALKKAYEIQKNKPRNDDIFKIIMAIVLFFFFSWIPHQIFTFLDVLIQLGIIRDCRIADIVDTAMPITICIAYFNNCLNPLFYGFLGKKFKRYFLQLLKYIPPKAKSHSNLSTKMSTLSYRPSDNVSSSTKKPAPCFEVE
Nature of the assay: Displacement of [125I-Sar1-Ile8]-ANG2 from human Angiotensin 2 type-1 receptor expressed in HEK293 cells after 1 hr by gamma counting analysis. It counts as cell-based. Put shortly:
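Membranes from HEK 293 cells stably transfected with human AT1 receptor (Geneticin 700 µg/mL selection) incubated in buffer B (50 mM Tris–HCl, 1 mM EDTA, 10 mM MgCl2, 0.2% BSA, bacitracin, aprotinin, pH 7.4) with 100,000–120,000 cpm radioligand and increasing analog concentrations, 1 h, 24 °C; GF/C filtration. Nonspecific binding with 1000 nM [Sar1-Ile8]ANGII. One-site nonlinear fit gives -log IC50; 2–4 experiments.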
A general note: Displacement assays read how much labelled ligand stays bound in the presence of the test substance.

Assay [2] can be described thus: Antagonist activity at Angiotensin 2 type-1 receptor in Wistar rat uterus assessed as suppression of ANG2-induced contraction.

In the case of `CCCCc1c[n+](Cc2ccc(-c3ccccc3-c3nn[nH]n3)cc2)c(CO)n1Cc1ccc(-c2ccccc2-c2nn[nH]n2)cc1.[Br-]`, the IC50 in assay [1] was 4.27 nM. Also, the pA2 in assay [2] is recorded as 8.58.

In assay [1], `CCCCc1c(Cl)[n+](Cc2ccc(-c3ccccc3-c3nn[nH]n3)cc2)cn1Cc1ccc(-c2ccccc2-c2nn[nH]n2)cc1` showed an IC50 of 832 nM.

In assay [1], `CCCCc1c(Br)[n+](Cc2ccc(-c3ccccc3-c3nn[nH]n3)cc2)cn1Cc1ccc(-c2ccccc2-c2nn[nH]n2)cc1` gave an IC50 of 708 nM.

As to `CCCCc1c(Cl)[n+](Cc2ccc(-c3ccccc3-c3nn[nH]n3)cc2)c(CO)n1Cc1ccc(-c2ccccc2-c2nn[nH]n2)cc1`, the IC50 in assay [1] is 6460 nM.

In assay [1], `CCCCc1c(Br)[n+](Cc2ccc(-c3ccccc3-c3nn[nH]n3)cc2)c(CO)n1Cc1ccc(-c2ccccc2-c2nn[nH]n2)cc1.[Br-]` showed an IC50 of 42.7 nM. In assay [2], the pA2 came to 7.13.

As for `CCCCc1n(Cc2ccc(-c3ccccc3-c3nn[nH]n3)cc2)cc[n+]1Cc1ccc(-c2ccccc2-c2nn[nH]n2)cc1`, the half-maximal inhibitory concentration (IC50) in assay [1] was 1700 nM.

In the case of `CCCCc1n(Cc2ccc(-c3ccccc3-c3nn[nH]n3)cc2)c(CO)c(Cl)[n+]1Cc1ccc(-c2ccccc2-c2nn[nH]n2)cc1`, the concentration for half-maximal inhibition (IC50) in assay [1] is 417 nM.

Consider `CCCCc1c[n+](Cc2ccc(-c3ccccc3C(=O)O)cc2)cn1Cc1ccc(-c2ccccc2C(=O)O)cc1`, for which the IC50 in assay [1] was 331 nM.

`CCCCc1c[n+](Cc2ccc(-c3ccccc3C(=O)O)cc2)c(CO)n1Cc1ccc(-c2ccccc2C(=O)O)cc1` had an IC50 in assay [1] of 501 nM.

In assay [1], `CCCCc1c[n+](Cc2ccc(-c3ccccc3-c3nn[nH]n3)cc2)cn1Cc1ccc(-c2ccccc2-c2nn[nH]n2)cc1` gave an IC50 of 0.347 nM.

Compound `CCCCc1c[n+](Cc2ccc(-c3ccccc3-c3nn[n-]n3)cc2)cn1Cc1ccc(-c2ccccc2-c2nn[nH]n2)cc1` showed an IC50 in assay [1] of 0.912 nM.

As to `CCCCc1c[n+](Cc2ccc(-c3ccccc3-c3nn[n-]n3)cc2)cn1Cc1ccc(-c2ccccc2-c2nn[n-]n2)cc1.[Br-].[Na+].[Na+]`, in assay [1], the IC50 was 2.88 nM. Moreover, the pA2 in assay [2] is given as 8.45.

In general, IC50 refers to the concentration at which inhibition is half-maximal. A high value points to weaker potency in that assay. The term pA2 denotes a measure of antagonist potency on a negative log scale.
